In ChEMBL document CHEMBL4725371, “A Novel Redox Modulator Induces a GPX4-Mediated Cell Death That Is Dependent on Iron and Reactive Oxygen Species” (J Med Chem, 2020):
Activity calls are given as the source filed them. No cut-off for these calls is given here.

Tests used:
MIA PaCa-2 [1] = assay: Cytotoxicity against human MIA PaCa-2 cells measured after 72 hrs by MTT assay; type: functional, cell-based; settings: MIA PaCa-2, 72 h
Outline: (§1)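 Cells were kept in RPMI 1640 with 10% FBS at 37 °C, 5% CO₂, under 35 passages. Cells were seeded, attached overnight and treated with compound or DMSO for 72 h. MTT was added at 0.3 mg/mL for 3 h, then dissolved in DMSO and read as absorbance at 570 nm. IC50 was fitted from the curve. Values are mean ± sd of three independent experiments.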

BXPC-3 = assay: Cytotoxicity against human BXPC-3 cells measured after 72 hrs by MTT assay; type: functional, cell-based; settings: BXPC-3, 72 h; outline: as §1
PANC-1 = assay: Cytotoxicity against human PANC-1 cells measured after 72 hrs by MTT assay; type: functional, cell-based; settings: PANC-1, 72 h; outline: as §1
MIA PaCa-2 [2] = assay: Induction of ferroptosis in human MIA PaCa-2 cells assessed as increase in lipid peroxidation at 20 to 40 uM measured after 24 hrs by C11-BODIPY dye based fluorescence assay; type: functional, cell-based; settings: dose microM 20-40, time 24.0 hrs
Outline: (§2)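 MIA PaCa-2 cells (RPMI 1640, 10% FBS, 37 °C, 5% CO2) exposed to compound for the set time, then 10 μM C11-BODIPY added for 30 min at 37 °C. After two DPBS washes, read in HBSS at 581/591 nm (reduced dye) and 488/510 nm (oxidized dye); emission ratio calculated, unpaired Student's t-test.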

[3] = Drug level in mouse plasma treated with QD394 at 500 uM measured after 0.5 hrs by LC-MS/MS analysis
MIA PaCa-2 [4] = assay: Inhibition glutathione synthesis in human MIA PaCa-2 cells at 1 to 2 uM measured after 2 to 4 hrs by GSH/GSSG-glo assay; type: functional, cell-based; settings: dose microM 1-2, time hrs 2-4
Outline: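 GSH/GSSG-Glo luminescent assay: 15,000–20,000 MIA PaCa-2 cells per well, attached overnight, treated 2 h and 4 h. Cells were lysed with total or oxidized glutathione reagent, then luciferin generation (30 min, room temperature) and detection reagents added. Luminescence was read after 15 min. Ratio was computed from net RLU as (total − GSSG)/(GSSG/2).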

MIA PaCa-2 [5] = assay: Induction of ferroptosis in human MIA PaCa-2 cells assessed as increase in lipid peroxidation at 100 uM measured after 24 hrs by C11-BODIPY dye based fluorescence assay; type: functional, cell-based; outline: as §2
MIA PaCa-2 [6] = assay: Induction of reactive oxygen species in human MIA PaCa-2 cells at 200 uM measured after 30 mins in presence of N-acetylcysteine by CM-H2DCFDA dye based fluorescence assay; type: functional, cell-based
Outline: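 MIA PaCa-2 cells seeded at 1.8 × 10⁴/well, attached overnight, then loaded with 10 μM CM-H2DCFDA in HBSS for 40 min at 37 °C. Washed twice with warm DPBS; compounds added in HBSS. N-acetylcysteine used at 3 mM. Fluorescence read at Ex 483 / Em 530 nm, with the 30 min point taken. Unpaired t-test.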

| SMILES | IC50 (MIA PaCa-2 [1]) [nM] | IC50 (BXPC-3) [nM] | IC50 (PANC-1) [nM] | Drug uptake [3] | other results |
| --- | --- | --- | --- | --- | --- |
| O=C1C(Nc2ccc(C3CCCCC3)cc2)=CC(=O)c2ncncc21 | 1200 | 500 | 900 | – | – |
| CCOc1ccccc1-n1c(C(C)N2CCN(C(=O)COc3ccc(Cl)cc3)CC2)nc2ccccc2c1=O (centres undefined) | – | – | – | – | Activity (MIA PaCa-2 [2]): Active |
| O=C1C(Nc2ccc(N3CCCCC3)cc2)=CC(=O)c2ncncc21 | 2400 | 2500 | 1400 | – | – |
| CN1C(O)CN(c2ccc(NC3=CC(=O)c4ncncc4C3=O)cc2)CC1O (centres undefined) | – | – | – | Active | – |
| CCCCS(=N)(=O)CCC(N)C(=O)O (centres undefined) | – | – | – | – | inhibition (MIA PaCa-2 [4]): Active |
| O=C1C(Nc2ccc3c(c2)Cc2ccccc2-3)=CC(=O)c2ncncc21 | 2200 | 2600 | 1600 | – | – |
| CN1CCN(c2ccc(NC3=C(SCC(N)C(=O)O)C(=O)c4ncncc4C3=O)cc2)CC1 (centres undefined) | – | – | – | Active | – |
| O=C1C(Nc2ccc(N3CCOCC3)cc2)=CC(=O)c2ncncc21 | 1500 | 2300 | 800 | – | – |
| COc1c(Nc2ccc(N3CCN(C)CC3)cc2)cc(OC)c2ncncc12 | – | – | – | Active | – |
| CC(C)(C)OO | – | – | – | – | Activity (MIA PaCa-2 [5]): Active; Activity (MIA PaCa-2 [6]): inactive |
